Series [1] relates to L1210. The experiment in a line: Antitumor activity in mouse L1210 cells allografted in mouse assessed as increase in survival time at optimal dose administered qd on days 1 to 5 of challenge relative to control. It counts as functional. In outline: (§1)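 Mouse leukemia survival test run under standard National Cancer Institute protocols. T/C = (treated-animal average survival time / control-animal average survival time) × 100%. Optimum dose is expressed as mg/kg/dose. T/C data were duplicated in separate experiments except where a footnote states that confirmation was not run.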

In series [2] the test system is P388. The experiment in a line: Antitumor activity in mouse P388 cells allografted in mouse assessed as increase in survival time at optimal dose administered qd on days 1 to 9 of challenge relative to control. It counts as functional. In outline:
as §1

The subject of series [3] is L1210. Put plainly: Inhibition of DNA synthesis in mouse L1210 cells assessed as inhibition of tritiated thymidine incorporation into nucleic acids. Particulars: read-out: ED50 (the source's name). It counts as functional. Put shortly:
(§2)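 Cultured L1210 cells were labeled with tritiated thymidine (DNA) or tritiated uridine (RNA), and label incorporation into the isolated nucleic acids was measured. The ED50 is the drug concentration that inhibits this incorporation by 50%. Other details are referenced to earlier work.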
Background: Incorporation of labelled thymidine or its analogues reports DNA synthesis.

Series [4] relates to L1210. The experiment in a line: Inhibition of RNA synthesis in mouse L1210 cells assessed as inhibition of tritiated uridine incorporation into nucleic acids. It counts as functional. Particulars: read-out: ED50 (the source's name). In outline:
as §2

The species entered for series [5] is Mus musculus. Put plainly: Acute toxicity in mouse. It counts as organism-based. The following applies: in vivo.
In series [6] the test system is L1210. Put plainly: Antitumor activity in mouse L1210 cells allografted in mouse assessed as increase in survival time at optimal dose administered qd on days 1 to 9 of challenge relative to control. It counts as functional. Put shortly:
as §1

In series [7] the test system is L1210. Put plainly: Antitumor activity in mouse L1210 cells allografted in mouse assessed as increase in survival time at optimal dose administered qd on days 1 to 16 of challenge relative to control. It counts as functional. Put shortly: as §1
Series [8] concerns L1210. The experiment in a line: Antitumor activity in mouse L1210 cells allografted in mouse assessed as increase in survival time at optimal dose administered as single dose relative to control. It counts as functional. In outline: as §1
Series [9] has as its system L1210. Put plainly: Antitumor activity in mouse L1210 cells allografted in mouse assessed as increase in survival time at 400 mg/kg administered as single dose relative to control. It counts as functional. Put shortly:
as §1

Each structure is given as a SMILES string. pEC50: −log10 of the molar value.

The term T/C denotes the result in the treated group divided by that in the control group, in per cent.

Regarding `Cn1cnc([N+](=O)[O-])c1Sc1nc(N)nc2c1ncn2[C@H]1C[C@H](O)[C@@H](CO)O1`, the figures for the T/C in series [1] and in series [2] were 173% and 161%, respectively. In addition, the values for the pEC50 in series [3] and in series [4] were 4.60 and 4.96, respectively. In addition, the Activity result in series [5] was “Non-toxic”.

Consider `Nc1nc2c(ncn2[C@H]2C[C@H](O)[C@@H](CO)O2)c(=S)[nH]1` [ATEGANOSINE], for which the T/C in series [1] is 219%; in series [6] it was 208%; in series [2], 138%. Further, the pEC50 in [3] was below 4.00; in [4], 4.30.

`Cn1cnc([N+](=O)[O-])c1Sc1nc(N)nc2c1ncn2[C@@H]1C[C@H](O)[C@@H](CO)O1`: the T/C in series [1] is 137%; in series [2], below 125%. For the same molecule, the pEC50 in series [3] and in series [4] was below 4.00 each time. For the same molecule, the Activity entry in [5] is “Non-toxic”.

As for `Cc1cccc(CSc2nc(N)nc3c2ncn3[C@@H]2C[C@H](O)[C@@H](CO)O2)n1`, the T/C in series [1] and in series [2] was below 125% each time. Also, the pEC50 in series [3] was 4.10; in series [4], 4.14. In addition, the Activity result in [5] is reported as “Non-toxic”.

In the case of `CC(=O)OC[C@H]1O[C@@H](n2cnc3c(=S)[nH]c(N)nc32)C[C@@H]1OC(C)=O`, the figures for the T/C in [1] and in [2] were 156% and 174%, respectively.

Take `CC(=O)OC[C@H]1O[C@H](n2cnc3c(=S)[nH]c(N)nc32)C[C@@H]1OC(C)=O`: the T/C in series [1] is reported as below 125%.

With `Nc1nc2c(ncn2[C@@H]2C[C@H](O)[C@@H](CO)O2)c(=S)[nH]1`, the T/C is recorded as 161% in series [1], 174% in series [7] and 168% in series [2]. Moreover, the pEC50 in series [3] and in series [4] was below 4.00 in each case.

For `CSc1nc(N)nc2c1ncn2[C@H]1C[C@H](O)[C@@H](CO)O1`, the T/C in series [1] stood at 128%. For the same molecule, the pEC50 in series [3] is 4.57; in series [4], 4.62. Moreover, in series [5], the Activity result was “Non-toxic”.

As to `C=CCSc1nc(N)nc2c1ncn2[C@@H]1C[C@H](O)[C@@H](CO)O1`, the T/C in series [1] and in series [2] was below 125% throughout. The pEC50 in [3] and in series [4] was below 4.00 each time. Besides, the Activity result in series [5] is on record as “Non-toxic”.

On to `C=CCSc1nc(N)nc2c1ncn2[C@H]1C[C@H](O)[C@@H](CO)O1`, for which the T/C in series [1] was found to be 179%; in series [2], 181%. The values for the pEC50 in series [3] and in [4] were 5.26 and 5.52, respectively. In addition, in [5], the Activity entry is listed as “Non-toxic”.

Take `Nc1nc(SCc2ccccc2)c2ncn([C@@H]3C[C@H](O)[C@@H](CO)O3)c2n1`: in series [1], the T/C was determined as 144%. Besides, the Activity result in [5] is listed as “Non-toxic”.

Regarding `Cc1cccc(CSc2nc(N)nc3c2ncn3[C@H]2C[C@H](O)[C@@H](CO)O2)n1`, the results for the T/C in series [1] and in series [2] were 153% and below 125%, respectively. In addition, the pEC50 in [3] was 4.19; in series [4], 4.51. Besides, the Activity entry in [5] is reported as “Non-toxic”.

Consider `Nc1nc(SCc2ccccc2)c2ncn([C@H]3C[C@H](O)[C@@H](CO)O3)c2n1`, for which the T/C in [8] was determined as 172%; in series [9] it was 157%. For the same molecule, in series [5], the Activity result is recorded as “Non-toxic”.

With `CSc1nc(NC(C)=O)nc2c1ncn2[C@H]1C[C@H](O)[C@@H](CO)O1`, the T/C in series [1] was below 125%. In [5], the Activity entry was “Non-toxic”.

With `CSc1nc(N)nc2c1ncn2[C@@H]1C[C@H](O)[C@@H](CO)O1`, the T/C in series [1] and in series [2] was below 125% each time. For the same molecule, the pEC50 in [3] and in series [4] was below 4.00 each time. In addition, in series [5], the Activity entry is on record as “Non-toxic”.

Values taken from ChEMBL document CHEMBL3244108, “Potential antitumor agents. Some sulfur-substituted derivatives of alpha- and beta-2'-deoxythioguanosine” (J Med Chem, 1977).
